In PubChem BioAssay:
Inconclusive results are not listed. Active and inactive are the calls of the source.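 How the source made its calls, unless noted: active means cell viability at or below a set limit in both duplicate runs, the limit being the all-compound median minus 4 SD (cut at about 23% in these data, passing the limit was not always enough); inconclusive means no clear call, values can overlap the other calls; inactive means the rest.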

What was measured:
[1] = S. cerevisiae growth inhibition in permissive medium (OD615), pilot counter-assay for S. cerevisiae lifespan shortening project, permissive growth control (AID 705;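 active means growth inhibition above 25% in both replicates, a cutoff set 3 SD above the mean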); details: OD615, 24 h, at 10 µM, active compounds read high
Outline: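 Material: engineered DeaD yeast; compound dosing: one dose 10 µM, DMSO 0.25% final; measure: yeast growth inhibition indicated by reduced 24 h OD615; detection: OD615 turbidity read; incubation: cells pre-grown 4 h, then 24 h compound exposure, 30 °C humidified; medium: permissive synthetic complete medium with raffinose and galactose carbon sources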

[2] = S. cerevisiae growth inhibition in restrictive medium, OD615, pilot screen, restrictive growth control, yeast lifespan reduction project (AID 706;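 active means growth inhibition above a set limit, 3 SD over mean compound inhibition, in both replicates, cut at about 43% in these data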;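 further: modified DeaD lifespan yeast strain shifted to restrictive glucose medium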); details: OD615, 48 h, at 10 µM, active compounds read high
Outline: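 material = engineered S. cerevisiae DeaD strain | medium = glucose-based CSMM-D restrictive medium | times = 4 h pre-incubation, 48 h exposure at 30 °C | technique = OD615 absorbance reading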

[3] = doxorubicin toxicity protection in MRP-1 cells – H69AR cells, CellTiter-Glo, duplicate, MRP-1 activator project, pilot screen (AID 807;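 active means viability increase at or above a cutoff of the median across tested compounds plus 3 SD, cut at about 8.5% in these data, passing the limit was not always enough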;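 further: compound pretreatment 18-22 h then 72 h combined with doxorubicin; 0% = doxorubicin alone and 100% = vehicle without doxorubicin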); details: H69AR viability with doxorubicin, CellTiter-Glo luminescence; at 10 µM; active compounds read high
[4] = viability of HCT116 without oncogenic beta-catenin – human colon tumor cells, pilot screen (AID 823); details: HCT116 beta-catenin knockout viability, CellTiter-Glo, 60 h; at 10 µM; active compounds read low;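 further: 0% = wells killed by 20 µM Hyamine and 100% = untreated DMSO cell wells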
[5] = viability of PTEN-null HCT116 cells – cell-based, HCT116 clonal line, CellTiter-Glo, pilot screen (AID 824;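 active means viability at or below 27.92% in each of two runs, the all-compound median minus 4 SD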;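 further: 0% = 20 µM Hyamine control and 100% = vehicle cell control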); details: HCT116 PTEN-deleted viability, 60 h, at 10 µM, active compounds read low
[6] = RAM pathway blockade in budding yeast – dse1pr::URA3 reporter, 5-FOA selection, pilot screen (AID 869;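 active means inhibition over a set limit, the all-compound mean plus 3 SD, in both replicate runs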;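 further: 0% = DMSO wells with no growth and 100% = 10 µM 1-NA-PP1 with full growth; RAM network block rescues cells from 5-FOA so hits raise OD615 growth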); details: S. cerevisiae dse1pr::URA3 5-FOA growth, OD615, 2 d; at 10 µM; active compounds read high; strain carries analog-sensitive mutant Cbk1 kinase
[7] = RAM signaling pathway blockade in yeast – S. cerevisiae, Pdr1DBD-CYC8 efflux-inhibited sensitized strain, primary screen (AID 1298;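 active means RAM network inhibition above 8.4% in each of two replicates, 3 SD over the compound average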;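 further: 0% = DMSO untreated cells without growth and 100% = 10 µM 1-NA-PP1 full growth; higher means more yeast growth rescued from 5-FOA killing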); details: S. cerevisiae cbk1-as DSE1-URA3 strain, 5-FOA growth OD615, 2 d; at 50 µM; active compounds read high

Cc1nnc(NC(=O)CSc2nnc(Cc3cccn3C)n2-c2ccccc2)s1
inactive: growth inhibition [1] 10.8% | viability increase [3] 0.97% | viability [4] 95% | viability [5] 95.3% | inhibition [6] 1.31% | RAM network inhibition [7] 4.48%
active: growth inhibition [2] 46.5%

COC(=O)C1(C)Nc2ccccc2C(=O)N1c1ccccc1OC (stereo unspecified)
inactive: growth inhibition [1] -17% | growth inhibition [2] -23.6% | viability increase [3] -0.77% | viability [4] 103% | viability [5] 88.5% | inhibition [6] 1.97% | RAM network inhibition [7] 5.8%

O=C(C1CC1)N1CCc2cc(Br)cc(S(=O)(=O)NCc3ccccn3)c21
inactive: growth inhibition [1] -8.05% | growth inhibition [2] -19% | viability increase [3] -1.89% | viability [4] 99.2% | viability [5] 96.9% | inhibition [6] 1.32% | RAM network inhibition [7] 5.17%

Brc1ccc(OCCOCCN2CCOCC2)cc1
inactive: growth inhibition [1] -13.4% | growth inhibition [2] -8.66% | viability increase [3] 2.95% | viability [4] 91.7% | viability [5] 93% | inhibition [6] 0.12% | RAM network inhibition [7] 1.24%

CCOC(=O)N1CCC(NC(=O)Cn2cc3c(n2)CCCC3)CC1
inactive: growth inhibition [1] -1.57% | growth inhibition [2] -0.65% | viability increase [3] -3.35% | viability [4] 107% | viability [5] 92.5% | inhibition [6] 2.6% | RAM network inhibition [7] 2.81%

COc1ccc(OC)c(N(CC(=O)Nc2ccc3c(c2)OCCO3)S(C)(=O)=O)c1
inactive: growth inhibition [1] -6.81% | growth inhibition [2] -3.32% | viability increase [3] -2.52% | viability [4] 92.4% | viability [5] 89.8% | inhibition [6] 0.825% | RAM network inhibition [7] 3.49%

Cc1c(=O)n(OCc2ccccc2)c2ccccc2[n+]1[O-]
inactive: growth inhibition [1] -0.885% | growth inhibition [2] 1.5% | viability increase [3] -3.92% | viability [4] 95.9% | viability [5] 95.8% | inhibition [6] 0.09% | RAM network inhibition [7] 9.74%

O=C(Cn1cnc2c(nnn2-c2ccccc2)c1=O)NCc1ccco1
inactive: growth inhibition [1] 1.43% | growth inhibition [2] 3.14% | viability increase [3] -3.77% | viability [4] 104% | viability [5] 89.8% | inhibition [6] 0.32% | RAM network inhibition [7] 0.83%

Cc1cc(C)nc(NS(=O)(=O)c2ccc(NC(=O)CCCN3C(=O)c4ccccc4C3=O)cc2)n1
inactive: growth inhibition [1] -7.67% | growth inhibition [2] -0.225% | viability increase [3] -1% | viability [4] 99.6% | viability [5] 100% | inhibition [6] 0.735% | RAM network inhibition [7] 3.72%

O=C(NC1=NCCS1)c1csc2ccccc12
inactive: growth inhibition [1] -9.29% | growth inhibition [2] 27.3% | viability increase [3] -3.86% | viability [4] 74% | viability [5] 79% | inhibition [6] 1.16% | RAM network inhibition [7] 1.26%

O=C(c1ccc(-c2ccccc2)cc1)N1CCCC1
inactive: growth inhibition [1] 0.63% | growth inhibition [2] -4.7% | viability increase [3] 0.06% | viability [4] 94.9% | viability [5] 98.8% | inhibition [6] 0.02% | RAM network inhibition [7] 10.3%

c1ccc(Cn2nnc3c(N4CCOCC4)ncnc32)cc1
inactive: growth inhibition [1] -15.8% | growth inhibition [2] -25.2% | viability increase [3] -1.15% | viability [4] 92.7% | viability [5] 89.5% | inhibition [6] 0.93% | RAM network inhibition [7] -0.79%

COc1ccccc1S(=O)(=O)Cc1ccc(C(=O)NCCN(C)C)o1
inactive: growth inhibition [1] -6.73% | growth inhibition [2] 5% | viability increase [3] -0.73% | viability [4] 106% | viability [5] 98.2% | inhibition [6] 1.9% | RAM network inhibition [7] 0.1%

COc1cc(OC)c(C2CC(=O)N3CN(C)CSC3=C2C#N)cc1OC (stereo unspecified)
inactive: growth inhibition [1] 19.5% | viability increase [3] -2.96% | viability [4] 99.3% | viability [5] 97.2% | inhibition [6] 1.06% | RAM network inhibition [7] 9.58%
active: growth inhibition [2] 60%

CC(=O)Oc1ccc(N2C(=O)CC(N3CCOCC3)C2=O)cc1 (stereo unspecified)
inactive: growth inhibition [1] 2.42% | growth inhibition [2] 15% | viability increase [3] -0.57% | viability [4] 103% | viability [5] 99.9% | inhibition [6] 0.405% | RAM network inhibition [7] 0.46%

CCc1ccc(S(=O)(=O)NCc2cn3c(C)csc3n2)s1
inactive: growth inhibition [1] 0.075% | growth inhibition [2] 5.25% | viability increase [3] -2.89% | viability [4] 102% | viability [5] 94.1% | inhibition [6] 0.37% | RAM network inhibition [7] 2.22%

Cc1ccc(N2CCN(S(=O)(=O)c3ccc(F)cc3)CC2)c(C)c1
inactive: growth inhibition [1] -0.375% | growth inhibition [2] -15.2% | viability increase [3] -1.12% | viability [4] 66.6% | viability [5] 60.9% | inhibition [6] -0.44% | RAM network inhibition [7] 7.03%

COc1ccc(OC)c(N(CC(=O)NC2CC2)S(=O)(=O)c2ccc(C)cc2)c1
inactive: growth inhibition [1] -13.6% | growth inhibition [2] -20.4% | viability increase [3] -0.94% | viability [4] 96.1% | viability [5] 93.2% | inhibition [6] 0.73% | RAM network inhibition [7] 3.7%
